Measured values from ChEMBL document CHEMBL1781970, “Synthesis and antiproliferative evaluation of 23-hydroxybetulinic acid derivatives” (Eur J Med Chem, 2011).

Columns and labels:
Assay type in all cases: functional, cell-based
A-375 = assay: Antiproliferative activity against human A375 cells after 72 hrs by MTT assay; conditions: A-375, 72 h
How it was run: (§1)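 Cells grown in RPMI 1640 with 10% FBS and 1% penicillin-streptomycin at 37 °C, 5% CO2, then seeded overnight in 96-well plates. Test compounds were dissolved in DMSO (doxorubicin control in PBS) and given at various concentrations for 72 h at 37 °C. MTT (5 mg/mL in PBS) was added for 4 h and OD read at 570 nm. IC50 was taken from dose-response curves; mean ± SD, ≥3 independent experiments.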

B16 = assay: Antiproliferative activity against mouse B16 cells after 72 hrs by MTT assay; conditions: B16, 72 h; how it was run: as §1
MCF7 = assay: Antiproliferative activity against human MCF7 cells after 72 hrs by MTT assay; conditions: MCF7, 72 h; how it was run: as §1
HepG2 = assay: Antiproliferative activity against human HepG2 cells after 72 hrs by MTT assay; conditions: HepG2, 72 h; how it was run: as §1
HeLa = assay: Antiproliferative activity against human HeLa cells after 72 hrs by MTT assay; how it was run: as §1

Row | Compound | IC50 (A-375) [µM] | IC50 (B16) [µM] | IC50 (MCF7) [µM] | IC50 (HepG2) [µM] | IC50 (HeLa) [µM]
1 | C=C(CO)[C@@H]1CC[C@]2(C(=O)OC(C)(C)C)CC[C@]3(C)[C@H](CC[C@@H]4[C@@]5(C)CC[C@H](OC(C)=O)[C@@](C)(COC(C)=O)[C@@H]5CC[C@]43C)[C@@H]12 | 34.7 | 49.5 | 14.1 | 15.8 | 23.3
2 | C=C(CO)[C@@H]1CC[C@]2(C(=O)OCC3CCCO3)CC[C@]3(C)[C@H](CC[C@@H]4[C@@]5(C)CC[C@H](OC(C)=O)[C@@](C)(COC(C)=O)[C@@H]5CC[C@]43C)[C@@H]12 (stereo not given in full) | 12.5 | 41.8 | 33.6 | 18.7 | 17.8
3 | C=C(C)[C@@H]1CC[C@]2(C(=O)N3CCC(N4CCCCC4)CC3)CC[C@]3(C)[C@H](CC[C@@H]4[C@@]5(C)CC[C@H](O)[C@@](C)(CO)[C@@H]5CC[C@]43C)[C@@H]12 | 9.67 | 5.71 | 6.78 | 12.6 | 8.42
4 | C=C(C)[C@@H]1CC[C@]2(C(=O)NCC(=O)N[C@@H](C)C(=O)O)CC[C@]3(C)[C@H](CC[C@@H]4[C@@]5(C)CC[C@H](O)[C@@](C)(CO)[C@@H]5CC[C@]43C)[C@@H]12 | 18.4 | 22.2 | 17.2 | 32.4 | 22.1
5 | C=C(CO)[C@@H]1CC[C@]2(C(=O)OCCC(C)C)CC[C@]3(C)[C@H](CC[C@@H]4[C@@]5(C)CC[C@H](OC(C)=O)[C@@](C)(COC(C)=O)[C@@H]5CC[C@]43C)[C@@H]12 | 7.8 | 35.9 | 15.1 | 10.7 | 20.8
6 | C=C(CO)[C@@H]1CC[C@]2(C(=O)N3CCOCC3)CC[C@]3(C)[C@H](CC[C@@H]4[C@@]5(C)CC[C@H](OC(C)=O)[C@@](C)(COC(C)=O)[C@@H]5CC[C@]43C)[C@@H]12 | 31.8 | 39.3 | 17.3 | 20.7 | 18.3
7 | C=C(C)[C@@H]1CC[C@]2(C(=O)N3CCC(N4CCCCC4)CC3)CC[C@]3(C)[C@H](CC[C@@H]4[C@@]5(C)CC[C@H](OC(C)=O)[C@@](C)(COC(C)=O)[C@@H]5CC[C@]43C)[C@@H]12 | 8.42 | 9.57 | 6.86 | 11.1 | 10.8
8 | C=C(C)[C@@H]1CC[C@]2(C(=O)N3CCNCC3)CC[C@]3(C)[C@H](CC[C@@H]4[C@@]5(C)CC[C@H](OC(C)=O)[C@@](C)(COC(C)=O)[C@@H]5CC[C@]43C)[C@@H]12 | 18.8 | 13.1 | 4.89 | 17.7 | 18.8

Results, then the compound that gave them:

Row | IC50 (A-375) [µM] | IC50 (B16) [µM] | IC50 (MCF7) [µM] | IC50 (HepG2) [µM] | IC50 (HeLa) [µM] | Compound
9 | 30.6 | 66.9 | 17.7 | 48.3 | 46.3 | C=C(C)[C@@H]1CC[C@]2(C(=O)NCCCCn3nnc(-c4ccccn4)n3)CC[C@]3(C)[C@H](CC[C@@H]4[C@@]5(C)CC[C@H](O)[C@@](C)(CO)[C@@H]5CC[C@]43C)[C@@H]12
10 | 8.71 | 24.2 | 97.6 | 12.3 | 9.18 | C=C(C)[C@@H]1CC[C@]2(C(=O)OCCN3CCOCC3)CC[C@]3(C)[C@H](CC[C@@H]4[C@@]5(C)CC[C@H](OC(C)=O)[C@@](C)(COC(C)=O)[C@@H]5CC[C@]43C)[C@@H]12
11 | 2.3 | 4.39 | 2.27 | 8.85 | 7.12 | C=C(C)[C@@H]1CC[C@]2(C(=O)N3CCNCC3)CC[C@]3(C)[C@H](CC[C@@H]4[C@@]5(C)CC[C@H](O)[C@@](C)(CO)[C@@H]5CC[C@]43C)[C@@H]12
12 | 17.9 | 51.2 | 12.5 | 34.6 | 20.9 | C=C(CO)[C@@H]1CC[C@]2(C(=O)OCCC(C)C)CC[C@]3(C)[C@H](CC[C@@H]4[C@@]5(C)CC[C@H](O)[C@@](C)(CO)[C@@H]5CC[C@]43C)[C@@H]12
13 | 42.7 | 84.1 | 16.4 | 22.7 | 30.7 | C=C(CO)[C@@H]1CC[C@]2(C(=O)OC(C)(C)C)CC[C@]3(C)[C@H](CC[C@@H]4[C@@]5(C)CC[C@H](O)[C@@](C)(CO)[C@@H]5CC[C@]43C)[C@@H]12
14 | 59.5 | 82.6 | 51 | 76.1 | 72.9 | C=C(C)[C@@H]1CC[C@]2(C(=O)NCCNC(=O)CCC(=O)O)CC[C@]3(C)[C@H](CC[C@@H]4[C@@]5(C)CC[C@H](OC(C)=O)[C@@](C)(COC(C)=O)[C@@H]5CC[C@]43C)[C@@H]12
15 | 5.72 | > 100 | 15.9 | 7.43 | 16.4 | C=C(C)[C@@H]1CC[C@]2(C(=O)OC/C=C/CO)CC[C@]3(C)[C@H](CC[C@@H]4[C@@]5(C)CC[C@H](OC(C)=O)[C@@](C)(COC(C)=O)[C@@H]5CC[C@]43C)[C@@H]12
16 | 4.33 | 18.5 | 26.4 | 9.74 | 7.47 | C=C(C)[C@@H]1CC[C@]2(C(=O)N3CCOCC3)CC[C@]3(C)[C@H](CC[C@@H]4[C@@]5(C)CC[C@H](OC(C)=O)[C@@](C)(COC(C)=O)[C@@H]5CC[C@]43C)[C@@H]12
17 | > 100 | > 100 | > 100 | 66.3 | 69.2 | C=C(C)[C@@H]1CC[C@]2(C(=O)N3CCCCC3)CC[C@]3(C)[C@H](CC[C@@H]4[C@@]5(C)CC[C@H](OC(C)=O)[C@@](C)(COC(C)=O)[C@@H]5CC[C@]43C)[C@@H]12
18 | 21.5 | 23.7 | 17.2 | 10.7 | 19.5 | C=C(CO)[C@@H]1CC[C@]2(C(=O)OC(C)C)CC[C@]3(C)[C@H](CC[C@@H]4[C@@]5(C)CC[C@H](OC(C)=O)[C@@](C)(COC(C)=O)[C@@H]5CC[C@]43C)[C@@H]12
